Measured values gathered from unrelated publications.
Compare with care: the assays were run in different laboratories.
Target: SNF-related serine/threonine-protein kinase (SNRK, Homo sapiens, UniProt Q9NRH2)
One construct used (Q9NRH2 1-765): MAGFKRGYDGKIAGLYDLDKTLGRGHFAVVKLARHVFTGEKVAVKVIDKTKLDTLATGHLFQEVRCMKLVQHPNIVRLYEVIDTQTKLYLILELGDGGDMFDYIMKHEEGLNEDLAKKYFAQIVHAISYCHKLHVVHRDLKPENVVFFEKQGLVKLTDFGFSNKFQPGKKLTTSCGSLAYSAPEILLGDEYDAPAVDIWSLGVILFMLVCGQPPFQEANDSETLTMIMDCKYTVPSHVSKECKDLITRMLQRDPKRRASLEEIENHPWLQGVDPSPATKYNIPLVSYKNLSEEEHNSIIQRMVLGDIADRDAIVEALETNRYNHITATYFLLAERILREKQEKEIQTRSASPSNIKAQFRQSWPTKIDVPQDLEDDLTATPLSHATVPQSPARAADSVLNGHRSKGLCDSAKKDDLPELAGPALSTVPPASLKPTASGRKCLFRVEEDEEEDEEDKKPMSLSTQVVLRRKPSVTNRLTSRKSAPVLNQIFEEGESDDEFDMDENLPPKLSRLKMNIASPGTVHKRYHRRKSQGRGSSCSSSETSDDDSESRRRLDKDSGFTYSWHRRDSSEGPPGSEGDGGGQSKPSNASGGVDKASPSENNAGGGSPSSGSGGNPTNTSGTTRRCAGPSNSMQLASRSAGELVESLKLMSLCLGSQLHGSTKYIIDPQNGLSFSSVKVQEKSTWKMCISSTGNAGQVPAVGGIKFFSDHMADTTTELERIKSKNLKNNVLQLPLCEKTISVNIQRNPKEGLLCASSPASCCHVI

For `COc1cccc2c(NCc3ccccc3)nc(-n3c(N)nc4ccccc43)nc12`, the inhibition was 1.2% (target engagement in cells, inhibitor, chemoproteomics; 20 mM).
For `Nc1ncnc2occ(-c3ccc(NC(=O)Nc4cc(C(F)(F)F)ccc4F)cc3)c12`, the remaining signal was 64% (cell-free assay, inhibitor; 20 µM).
For `C[C@@H]1CN(c2cc(-c3nn(C)c4ccc(OC5(C)CC5)cc34)ncn2)C[C@H](C)O1`, the remaining binding was 92% (cell-free assay, competition with immobilised ligand; 1 µM).
The remaining activity of `O=C(Nc1cnn(-c2csc(C(=O)NC3COC3)c2)c1)Nc1ccccc1Cl` is reported as 96.8% (enzyme activity, inhibitor; 5 µM).
`Cc1ccc(NC(=O)c2ccc(C)c(C(F)(F)F)c2)cc1C#Cc1nn(C2CCC(O)CC2)c2ncnc(N)c12` (stereo not drawn) gave a remaining signal of 92% (cell-free assay; 10 µM).
For `Cc1cc(NC(=O)c2cccc3cc(-c4cccc5[nH]nc(N)c45)ccc23)ccc1F`, the activity vs control was 109% (enzyme activity, inhibitor; 0.1 µM).
`Cc1cnc(NC2CCOCC2)nc1-n1cnc(C(=O)NC(CN)c2cc(F)cc(Cl)c2)c1` (stereo not drawn) gave a remaining activity of 100% (enzyme activity, inhibitor, radiometric; 1 µM).
`COc1cc(Cl)c(C(=O)N[C@@H](CN[C@H]2CC[C@@H](N)CC2)Cc2ccc(C#N)cc2)cc1-c1ccc(CN[C@H](C)c2ccc(C)cc2)o1` has a remaining activity of 104% (enzyme activity, inhibitor; 1 µM).
The inhibition of `CN1CC(Oc2cnc(C#N)cc2-c2ccn3nc(NC(=O)C4CC4)cc3c2)C1` is reported as -12% (enzyme activity, inhibitor; 1 µM).
The remaining activity of `Cc1sc(C(=O)NC2COC2)cc1-n1cc(NC(=O)Nc2c(F)cccc2Cl)cn1` is reported as 102% (enzyme activity, inhibitor; 10 µM).
With `c1ccc(CNc2nc(N3CCOc4ccccc43)nc3c2CCCC3)cc1` the inhibition was 0.3% (target engagement in cells, inhibitor, chemoproteomics; 20 mM).
`CNC(=O)Nc1ccc2c(c1)CC[C@@]21OC(=O)N(CC(=O)N(Cc2ccc(F)cc2)[C@@H](C)C(F)(F)F)C1=O` gave a remaining binding of 96% (cell-free assay, competition with immobilised ligand; 1 µM).
